This is an account of results in paper PMC4943881 (Biochemistry, 2015).

Where two headings read alike, the source gives them in different places. Where a SMILES comes first, the peptide text is derived from it.

Test [1] deals with T1, 0P-ERK2 (inactive ERK2) (Rattus norvegicus, UniProt P63086). As to the kind of experiment: NMR. Format: binding. To be noted: estimated, slow/intermediate exchange prevented accurate determination. The procedure, abridged:
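Unphosphorylated ERK2 from E. coli BL21(DE3), ILV-methyl-labeled in a protonated background, ~0.26 mM in 50 mM Tris pH 7.4, 150 mM NaCl, 5 mM MgSO4, 0.1 mM EDTA, 5 mM DTT, 99% D2O, 2.5% glycerol. AMP-PNP titrated at 0, 0.1, 0.2, 0.3, 1.0, 2.1, 4.2 mM; 5 h 2D TROSY-HMQC per point, 25 °C, 800 MHz; combined methyl CSP (1H, 0.25×13C).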

Test [2] addresses T2, 2P-ERK2 (active ERK2) (Rattus norvegicus, UniProt P63086). As to the kind of experiment: NMR. The class given is binding. To be noted: estimated, slow/intermediate exchange prevented accurate determination.
Another test concerns 2P-p38α. Conditions: cited from earlier work.
The subject of test [3] is Tyr-185 phosphorylated (pY) ERK2. Conditions: formation of the ternary MBP-bound complex of pY ERK2; cited from earlier work.
For a further test, the target named is 0P-p38α. To be noted: read-out: binding affinity of ATP; cited from earlier work.
Test [4] deals with T2, 2P-ERK2 (active ERK2). Nature of the test: NMR. Format: binding.
Test [5] deals with T1, 0P-ERK2 (inactive ERK2). Nature of the test: NMR. The class given is binding.
Test [6] has as its target Elk1F peptide DEF-site peptide (Homo sapiens) (UniProt P19419). To be noted: cited from earlier work.
Test [7] addresses 0P-ERK2 mutant that was binding competent only at the DEJL-site. Conditions: full-length Elk1 protein and 0P-ERK2 mutant binding competent only at the DEJL-site; cited from earlier work.

On to `Nc1ncnc2c1ncn2[C@@H]1O[C@H](COP(=O)(O)OP(=O)(O)NP(=O)(O)O)[C@@H](O)[C@H]1O` [AMP-PNP, adenosine 5′-(β,γ-imido)triphosphate], for which the Kd on 0P-ERK2 (inactive ERK2) [1] and on 2P-ERK2 (active ERK2) [2] was 200 to 500 µM throughout.
Consider `Nc1ncnc2c1ncn2[C@@H]1O[C@H](COP(=O)(O)OP(=O)(O)OP(=O)(O)O)[C@@H](O)[C@H]1O` [ATP], for which, in the test with 2P-p38α (2P-p38α versus 0P-p38α), the “increase in the binding affinity of ATP upon phosphorylation” value is reported as over 30 fold. Moreover, the Kd is 430 µM at 2P-p38α (read-out: binding affinity of ATP, 2P-p38α) and over 15000 µM on 0P-p38α. In [3], the “koff, ATP” value is 0.5 s⁻¹.
For `CC(C)C[C@H](NC(=O)[C@H](CO)NC(=O)[C@@H]1CCCN1C(=O)[C@H](CO)NC(=O)[C@H](CC(C)C)NC(=O)[C@@H]1CCCN1C(=O)[C@H](CC(C)C)NC(=O)[C@H](CCC(=O)O)NC(=O)[C@H](CC(C)C)NC(=O)[C@H](CC(=O)O)NC(=O)[C@H](CCCNC(=N)N)NC(=O)[C@@H]1CCCN1C(=O)[C@H](CCCCN)NC(=O)[C@H](CCCNC(=N)N)NC(=O)CNC(=O)[C@H](CCCCN)NC(=O)[C@@H](N)CCC(N)=O)C(=O)O` [Elk1D] (H-QKGRKPRDLELPLSPSL-OH), the values for the Kd at 2P-ERK2 (active ERK2) [4] and on 0P-ERK2 (inactive ERK2) [5] were 30 ± 3 µM and 10 ± 1 µM, respectively.
ERK2 (2P-ERK2) (from UniProt P63086): in test [6], the Kd is 8 µM.
For the molecule “full-length Elk1 protein: full-length transcription factor Elk1, a substrate of ERK2”, the Kd in test [7] is 5 µM.
